{"source": "ChEMBL document CHEMBL1156963", "about": "“Regioselective one-pot synthesis and anti-proliferative and apoptotic effects of some novel tetrazolo[1,5-a]pyrimidine derivatives” (Bioorg Med Chem, 2010)", "key": {"[1]": {"test_system": "Ehrlich", "assay": "Antitumor activity against mouse EAC cells transplanted in Albino mouse assessed as decrease in number of living cells at 10 mg/kg, po QD for 2 weeks using trypan blue staining by Neubauer hemocytometry relative to control", "type": "functional, organism-based", "set-up": "dose 10 mg/kg", "how_it_was_run": "(§1)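 Female albino mice each received 0.2 ml EAC ascites intraperitoneally (stock aliquot diluted 1:50 in saline). Dosing was 10 mg/kg in 10% DMSO by gastric intubation, daily for 2 weeks from the day of inoculation, against a 10% DMSO vehicle group (12 mice per group). At the end, under ether, 0.2 ml saline was given ip and ascites aspirated 1 min later. Aliquot volume was measured. Live and dead cells were counted by trypan blue on a Neubauer haemocytometer. Mean ± SE, LSD.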"}, "[2]": {"test_system": "Ehrlich", "assay": "Antitumor activity against mouse EAC cells transplanted in Albino mouse assessed as decrease in total number of cells at 10 mg/kg, po QD for 2 weeks using trypan blue staining by Neubauer hemocytometry relative to control", "type": "functional, organism-based", "set-up": "dose 10 mg/kg", "how_it_was_run": "as §1"}, "[3]": {"assay": "Antitumor activity against mouse EAC cells transplanted in Albino mouse assessed as decrease in EAC-aliquot volume at 10 mg/kg, po QD for 2 weeks relative to control (Rvb= 5.77+/-0.39 ml)", "type": "functional, Ehrlich", "how_it_was_run": "as §1"}, "[4]": {"assay": "Antitumor activity against mouse EAC cells transplanted in Albino mouse assessed as increase in survival at 10 mg/kg, po QD for 2 weeks relative to control", "type": "functional, Ehrlich", "how_it_was_run": "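Female albino mice inoculated i.p. with 0.2 ml 1:50 saline-diluted EAC; oral gavage in 10% DMSO daily between 10 and 12 AM for 2 successive weeks from inoculation day; vehicle-treated controls (12 mice per group). Survival percent = survived/total animals × 100.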"}, "[5]": {"assay": "Toxicity in Albino mouse assessed as mortality after 48 hrs", "type": "organism-based", "conditions": "in vivo"}, "[6]": {"test_system": "Ehrlich", "assay": "Antitumor activity against mouse EAC cells transplanted in Albino mouse assessed as increase in number of dead cells at 10 mg/kg, po QD for 2 weeks using trypan blue staining by Neubauer hemocytometry relative to control", "type": "functional, organism-based", "set-up": "dose 10 mg/kg", "how_it_was_run": "as §1"}, "[7]": {"assay": "Antitumor activity against mouse EAC cells transplanted in Albino mouse assessed as increase in cell mortality rate at 10 mg/kg, po QD for 2 weeks using trypan blue staining by Neubauer hemocytometry relative to control", "type": "functional, Ehrlich", "how_it_was_run": "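Female albino mice given 0.2 ml EAC (1:50 dilution in saline of aliquot from stock mice) i.p.; dosed orally by gastric intubation in 10% DMSO daily for 2 weeks from day of inoculation, vehicle controls. At end, ascites collected after 0.2 ml saline i.p. under ether; alive/dead cells counted by trypan blue exclusion, percent dead per mouse; mean ± SE, LSD test.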"}, "[8]": {"assay": "Growth inhibition of mouse EAC cells at 25 ug/ml after 2 hrs using trypan blue staining by Neubauer hemocytometry", "type": "functional", "conditions": "Ehrlich, read-out: GI", "how_it_was_run": "(§2)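 EAC cells at 2.5 × 10^5 cells/ml in PBS were exposed to three compound concentrations for 2 h at 37 °C in 5% CO2. An equal volume of trypan blue was then added. Stained (dead) and unstained cells were counted on a Neubauer haemocytometer, and percent dead cells was calculated per test.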"}, "[9]": {"assay": "Growth inhibition of mouse EAC cells at 50 ug/ml after 2 hrs using trypan blue staining by Neubauer hemocytometry", "type": "functional", "conditions": "Ehrlich, read-out: GI", "how_it_was_run": "as §2"}, "[10]": {"assay": "Growth inhibition of mouse EAC cells at 100 ug/ml after 2 hrs using trypan blue staining by Neubauer hemocytometry", "type": "functional", "conditions": "Ehrlich, read-out: GI", "how_it_was_run": "as §2"}, "[11]": {"test_system": "HepG2", "assay": "Cytotoxicity against human HepG2 cells after 48 hrs by sulforhodamine B assay", "type": "functional, cell-based", "how_it_was_run": "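HepG2 monolayers were treated with graded concentrations (0–100 range) for 48 h at 37 °C. Cells were then fixed and stained with sulforhodamine B, excess dye was removed with acetic acid, and bound dye was dissolved in Tris-EDTA for colorimetric reading. Survival fraction was plotted against concentration.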"}, "[12]": {"test_system": "Ehrlich", "assay": "Induction of apoptosis in mouse EAC cells transplanted in Albino mouse assessed as decrease in Bcl-2 level in cytoplasm of cells at 10 mg/kg, po QD for 2 weeks […] relative to control", "type": "functional, organism-based", "set-up": "dose 10 mg/kg"}, "[13]": {"test_system": "Ehrlich", "assay": "Induction of apoptosis in mouse EAC cells transplanted in Albino mouse assessed as increase in p53 level at 10 mg/kg, po QD for 2 weeks […] relative to control", "type": "functional, organism-based", "set-up": "dose 10 mg/kg"}}, "note": "Calls of active or inactive are those of the source. The rule behind the calls is not given here.", "data": [{"smiles": "c1nc2nnnn2c2c1CCCC2", "values": [{"measurement": "Activity", "setting": "[1]", "result": "Active"}, {"measurement": "Activity", "setting": "[2]", "result": "Active"}, {"measurement": "Activity", "setting": "[3]", "result": 2.52, "unit": "mL"}, {"measurement": "Activity", "setting": "[4]", "result": 83.33, "unit": "%"}, {"measurement": "LD50 at 48 h", "setting": "[5]", "result": 500, "unit": "mg/kg"}, {"measurement": "Activity", "setting": "[6]", "result": "Active"}, {"measurement": "Activity", "setting": "[7]", "result": 8.24, "unit": "%"}, {"measurement": "inhibition of growth at 25 µg/mL", "setting": "[8]", "result": 10, "unit": "%"}, {"measurement": "inhibition of growth at 50 µg/mL", "setting": "[9]", "result": 25, "unit": "%"}, {"measurement": "inhibition of growth at 100 µg/mL", "setting": "[10]", "result": 45, "unit": "%"}, {"measurement": "Activity", "setting": "[11]", "result": "Dose-dependent effect"}, {"measurement": "Activity", "setting": "[12]", "result": "Active"}, {"measurement": "Activity", "setting": "[13]", "result": "Active"}]}]}
